Legend:
PC-3 = test: Antiproliferative activity against human PC-3 cells assessed as reduction in cell viability incubated for 48 hrs by MTT assay; format: functional, cell-based; conditions: PC-3, 48 h
How it was run: (§1)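 MTT assay. 5,000 cells per well in RPMI-1640 with 10% FBS and penicillin/streptomycin at 37 °C, 5% CO2. Compound added 24 h after seeding and left for 48 h. MTT was then added for 4 h at 37 °C, formazan dissolved in DMSO and absorbance read at 490 nm. IC50 calculated from three independent experiments.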

MGC-803 = test: Antiproliferative activity against human MGC-803 cells assessed as reduction in cell viability incubated for 48 hrs by MTT assay; format: functional, cell-based; conditions: MGC-803, 48 h
How it was run: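 MTT assay. Compound added 24 h after seeding and left for 48 h. MTT was then added for 4 h at 37 °C, formazan dissolved in DMSO and absorbance read at 490 nm. IC50 calculated from three independent experiments.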

HCT-116 = test: Antiproliferative activity against human HCT-116 cells assessed as reduction in cell viability incubated for 48 hrs by MTT assay; format: functional, cell-based; conditions: HCT-116, 48 h; how it was run: as §1
[1] = system: MGC-803/PTX (Homo sapiens); test: Cytotoxicity against human MGC-803/PTX cells assessed as reduction in cell viability at 15 nM incubated for 48 hrs by MTT assay relative to control
[2] = Inhibition of tubulin (unknown origin); parameters: species or system Homo sapiens

SMILES	IC50 (PC-3) [µM]	IC50 (MGC-803) [µM]	IC50 (HCT-116) [µM]	inhibition at 0.015 µM [1] [%]	IC50 [2] [µM]
COc1ccc2nc(SCC(=O)N(Cc3ccc(OC)c(O)c3)c3cc(OC)c(OC)c(OC)c3)sc2c1	4.11	0.071	0.352	–	–
COc1cc2c(c(OC)c1OC)-c1ccc(OC)c(=O)cc1[C@@H](NC(C)=O)CC2 [COLCHICINE]	0.338	0.107	0.129	–	–
COc1ccc(CN(C(=O)CSc2nc3cc(Br)ccc3s2)c2cc(OC)c(OC)c(OC)c2)cc1O	8.21	0.372	3.38	–	–
COc1ccc(CN(C(=O)CSc2nc3ccccc3s2)c2cc(OC)c(OC)c(OC)c2)cc1	8.46	0.163	0.426	–	–
COc1cc(N(Cc2ccccc2)C(=O)CSc2nc3ccccc3s2)cc(OC)c1OC	54.1	44.3	54.5	–	–
COc1ccc(CN(C(=O)CSc2nc3ccccc3s2)c2cc(OC)c(OC)c(OC)c2)cc1N=[N+]=[N-]	14.4	0.187	2.86	–	–
COc1ccc(CN(C(=O)CSc2nc3c(C)cccc3s2)c2cc(OC)c(OC)c(OC)c2)cc1O	12.3	0.493	0.852	–	–
COc1ccc(/C=C\c2cc(OC)c(OC)c(OC)c2)cc1OP(=O)(O)O [FOSBRETABULIN]	0.033	0.02	0.042	–	–
CC(=O)O[C@H]1C(=O)[C@@]2(C)[C@H]([C@H](OC(=O)c3ccccc3)[C@]3(O)C[C@H](OC(=O)[C@H](O)[C@@H](NC(=O)c4ccccc4)c4ccccc4)C(C)=C1C3(C)C)[C@]1(OC(C)=O)CO[C@@H]1C[C@@H]2O [PACLITAXEL]	–	–	–	< 15	–
COc1ccc(CN(C(=O)CSc2nc3ccccc3s2)c2cc(OC)c(OC)c(OC)c2)cc1F	20.1	0.416	1.83	–	–
COc1ccc(CN(C(=O)CSc2nc3ccccc3s2)c2cc(OC)c(OC)c(OC)c2)cc1C	34.3	6.36	17.1	–	–
COc1ccc(CN(C(=O)CSc2nc3ccccc3s2)c2cc(OC)c(OC)c(OC)c2)cc1[N+](=O)[O-]	26.5	0.682	1.28	–	–
COc1ccc(CN(C(=O)CSc2nc3ccccc3s2)c2cc(OC)c(OC)c(OC)c2)cc1C(F)(F)F	> 80	25.2	> 80	–	–
COc1ccc(CN(C(=O)CSc2nc3ccccc3s2)c2cc(OC)c(OC)c(OC)c2)cc1OC	> 80	34.1	33.9	–	–
COc1ccc(CN(C(=O)CSc2nc3ccccc3s2)c2cc(OC)c(OC)c(OC)c2)cc1Br	16	0.852	4.55	–	–
COc1cc(N(Cc2ccc(Br)cc2)C(=O)CSc2nc3ccccc3s2)cc(OC)c1OC	> 80	48.1	63.8	–	–
COc1cc(N2C(=O)[C@H](c3cccs3)[C@H]2c2cccc(N=[N+]=[N-])c2)cc(OC)c1OC	–	–	–	–	2.26
COc1cc(N(Cc2ccc(C)cc2)C(=O)CSc2nc3ccccc3s2)cc(OC)c1OC	> 80	54.2	> 80	–	–
COc1cc(N(Cc2ccc(F)cc2)C(=O)CSc2nc3ccccc3s2)cc(OC)c1OC	50.8	> 80	59.8	–	–
COc1cc(N(Cc2ccc(Cl)cc2)C(=O)CSc2nc3ccccc3s2)cc(OC)c1OC	> 80	> 80	60.3	–	–
COc1ccc(CN(C(=O)CSc2nc3cc(Cl)ccc3s2)c2cc(OC)c(OC)c(OC)c2)cc1O	11.2	0.085	0.429	–	–
COc1ccc(CN(C(=O)CSc2nc3ccccc3s2)c2cc(OC)c(OC)c(OC)c2)cc1N	7.51	0.084	0.491	–	–
COc1cc(CN(C(=O)CSc2nc3ccccc3s2)c2cc(OC)c(OC)c(OC)c2)cc(OC)c1OC	> 80	45.7	65.3	–	–

From ChEMBL document CHEMBL4765386, “Discovery of tertiary amide derivatives incorporating benzothiazole moiety as anti-gastric cancer agents in vitro via inhibiting tubulin polymerization and activating the Hippo signaling pathway” (Eur J Med Chem, 2020)
